Experiments:
Type in all cases: functional, cell-based
[1] = test system: SF-268; assay: Cytotoxicity against human SF268 cells after 3 days by SRB assay; conditions: SF-268, 72 h
Procedure, shortened: (§1)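 Cells kept in RPMI-1640 with 2 mM L-glutamine, 25 mM HEPES and 10% FBS at 37 °C, 5% CO2. Seeding per well: MCF-7 5000, NCI/ADR 7500, NCI-H460 5000, SF-268 7500; 24 h adherence. Compound at 0.001 to 1000 nM, triplicate wells, 3 days. TCA fixation 1 h at 4 °C, 0.2% SRB 20 min, bound dye extracted in 10 mM Tris, absorbance at 515 nm.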

[2] = test system: MCF7; assay: Cytotoxicity against human MCF7 cells after 3 days by SRB assay; conditions: MCF7, 72 h; procedure, shortened: as §1
[3] = test system: NCI-H460; assay: Cytotoxicity against human NCI-H460 cells after 3 days by SRB assay; conditions: NCI-H460, 72 h; procedure, shortened: as §1
[4] = Cytotoxicity against human NCI/ADR cells after 3 days by SRB assay; conditions: NCI/ADR-RES, 72 h; procedure, shortened: as §1

SMILES	IC50 [1]	IC50 [2]	IC50 [3]	IC50 [4]
CC1=C/C[C@@H](/C(C)=C/c2csc(C)n2)OC(=O)C[C@H](O)C(C)(C)C(=O)[C@H](C)[C@@H](O)[C@@H](C)C\C=C\1	92 nM	47 nM	47 nM	250 nM
CC1=C/C[C@@H](/C(C)=C/c2csc(C)n2)OC(=O)C[C@H](O)C(C)C(=O)[C@H](C)[C@@H](O)[C@@H](C)C\C=C\1 (stereo not given in full)	390 nM	250 nM	345 nM	395 nM
C/C1=C/C[C@@H](/C(C)=C/c2csc(C)n2)OC(=O)C[C@H](O)C(C)(C)C(=O)[C@H](C)[C@@H](O)[C@@H](C)C(=O)CC1	> 1000 nM	500 nM	> 1000 nM	> 1000 nM
C/C(=C\c1csc(C)n1)[C@@H]1C/C=C\CCC[C@H](C)[C@H](O)[C@@H](C)C(=O)C(C)(C)[C@@H](O)CC(=O)O1 [EPOTHILONE C]	340 nM	97 nM	280 nM	310 nM
C/C1=C/C[C@@H](/C(C)=C/c2csc(C)n2)OC(=O)C[C@H](O)C(C)(C)C(=O)[C@H](C)[C@@H](O)[C@@H](C)CCC1 [EPOTHILONE D]	18 nM	16 nM	30 nM	44 nM
